Shown are actives, neighbours in structure and some others; about 6.6% of the full set was active somewhere.
PostGolgi ctrl: inhibits growth of the yeast control strain. inhibition, % at 10 µM. efflux-deficient yeast background strain, growth absorbance A615, 16 h. AID 738. hit rate 5% among 98,000
E coli WT exp: growth inhibitors of E. coli BW25113 wild type. OD600 absorbance. growth inhibition, % at 100 µM. hit rate 0.15% among 98,000. AID 710;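 active = growth inhibition above about 50% at one test dose, limit read from the data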;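 note: growth measured after 20 h incubation at 37 °C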
tolC growth inh: blocks growth of E. coli BW25113 tolC mutant | OD615 | growth inhibition, % at 10 µM (by protocol) | hit rate 2.2% among 65,000 | AID 573;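 active = growth inhibition at or above a cutoff equal to the mean over every tested compound plus 3 SD, cut at about 60% in these data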;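 note: growth measured after 20 h incubation at 37 °C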
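signal = optical density read at 615 nm | test system = E. coli ΔtolC::kan strain BW25113 | timing = 20 h compound exposure of bacteria at 37 °C | buffer or medium = LB medium plus 50 µg/mL kanamycin | compound dosing = 10 µM final, single dose | evaluation = % inhibition of E. coli growth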
Her2 expr inh: Her2 kinase expression inhibition; HER2 level % of control, % at 10 µM; AID 645; SKBR-3 HER2 protein level, AlphaScreen, 18-24 h; hits give low values; P04626; hit rate 0.69% among 65,000;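 active = HER2 level under 5% of the carrier-only control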;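 note: lower value means stronger loss of Her2 protein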
Target sequence (P04626 whole entry, looked up): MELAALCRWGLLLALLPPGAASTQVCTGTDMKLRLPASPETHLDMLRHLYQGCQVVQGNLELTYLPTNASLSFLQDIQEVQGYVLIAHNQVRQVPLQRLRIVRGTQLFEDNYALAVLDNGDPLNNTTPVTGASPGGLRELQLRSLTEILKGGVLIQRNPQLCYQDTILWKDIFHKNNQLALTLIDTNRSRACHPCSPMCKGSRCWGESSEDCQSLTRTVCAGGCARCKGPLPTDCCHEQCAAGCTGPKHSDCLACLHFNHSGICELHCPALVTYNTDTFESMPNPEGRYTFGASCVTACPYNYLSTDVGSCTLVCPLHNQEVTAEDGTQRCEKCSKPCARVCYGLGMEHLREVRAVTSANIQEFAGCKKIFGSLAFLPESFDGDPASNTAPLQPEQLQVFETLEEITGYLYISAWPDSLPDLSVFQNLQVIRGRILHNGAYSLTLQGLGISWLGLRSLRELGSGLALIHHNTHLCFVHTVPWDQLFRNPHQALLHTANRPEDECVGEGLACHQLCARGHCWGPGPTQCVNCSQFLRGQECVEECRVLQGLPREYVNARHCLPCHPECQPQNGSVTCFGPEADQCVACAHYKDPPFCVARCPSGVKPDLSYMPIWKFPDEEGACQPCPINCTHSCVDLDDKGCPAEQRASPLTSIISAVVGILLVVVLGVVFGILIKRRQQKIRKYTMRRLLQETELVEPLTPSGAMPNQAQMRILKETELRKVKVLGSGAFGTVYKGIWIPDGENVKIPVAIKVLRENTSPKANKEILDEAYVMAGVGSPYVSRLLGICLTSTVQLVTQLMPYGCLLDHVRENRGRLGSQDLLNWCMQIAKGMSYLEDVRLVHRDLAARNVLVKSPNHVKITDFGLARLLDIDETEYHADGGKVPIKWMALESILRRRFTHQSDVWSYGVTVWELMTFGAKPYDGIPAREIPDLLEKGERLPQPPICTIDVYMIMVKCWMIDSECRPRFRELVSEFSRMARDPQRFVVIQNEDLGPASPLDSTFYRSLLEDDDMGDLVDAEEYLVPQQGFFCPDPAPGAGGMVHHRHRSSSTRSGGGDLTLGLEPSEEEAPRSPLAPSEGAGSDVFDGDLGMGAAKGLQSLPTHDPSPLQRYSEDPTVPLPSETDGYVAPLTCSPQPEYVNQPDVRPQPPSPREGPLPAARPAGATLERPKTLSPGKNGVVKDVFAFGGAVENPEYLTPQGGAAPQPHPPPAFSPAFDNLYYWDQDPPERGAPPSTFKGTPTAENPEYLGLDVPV
PostGolgi yeast: growth inhibition of a yeast mutant, post-Golgi transport screen; post-Golgi transport phenotypic cell assay; hit rate 0.9% among 98,000; inhibition, % at 10 µM; AID 739;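 note: yeast cells grown in 1536-well plates; yeast grown about 18 h at 30C before absorbance read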
Each line names hits and unclear results; the compound was inactive in the other large screens. Cut-off read from the data, not from the text of the source, unless noted: active = inhibition above about 30%; inactive = the rest.

CCOC(=O)c1cn(CC)c2cc(N3CCOCC3)c(F)cc2c1=O	tolC growth inh 100
Cn1c(=O)[nH]c(=O)c2c1nc(N1CCCCCC1)n2Cc1cccc2ccccc12	none
O=C(NCCC(=O)N1CCNC1=O)OCc1ccccc1	none
O=[N+]([O-])c1cc(S(=O)(=O)C(F)(F)F)ccc1Sc1nc2ccccc2[nH]1	PostGolgi ctrl 70 (no result: tolC growth inh, Her2 expr inh)
Cc1cc(NS(=O)(=O)c2ccc(C3CCCCC3)cc2)no1	PostGolgi ctrl 34
c1ccc(Nc2nc(-c3cccs3)cs2)nc1	PostGolgi ctrl 31, tolC growth inh 100
Cc1ccc(S(=O)(=O)Nc2nc3ccccc3nc2NCc2ccco2)cc1C	none
Cc1ccc(Nc2nc(C(=O)NCc3ccco3)cs2)cc1	none
COc1cccc(-c2nc(-c3ccc(NC(=O)c4cccs4)cc3)no2)c1	none (no result: tolC growth inh, Her2 expr inh)
CCCCC1CCC(c2nc(-c3ccccn3)no2)CC1 (configuration not stated)	PostGolgi ctrl 38
OCCSc1nc(-c2cccnc2)nc2ccccc12	PostGolgi ctrl 37.7
CC(NC(=O)CCc1ccc(S(=O)(=O)NC2CCCCC2)cc1)c1ccccc1 (configuration not stated)	none (no result: tolC growth inh, Her2 expr inh)
Cc1[nH]c2ccccc2c1C(=O)/C=C/c1ccccc1	none (no result: tolC growth inh, Her2 expr inh)
CCOC(=O)CNC(=O)c1cn(CC(C)C)c(=O)c2cc(OC)c(OC)cc12	none (no result: PostGolgi ctrl, E coli WT exp, Her2 expr inh, PostGolgi yeast)
Cc1cccc(/C=C2/SC(=O)N(Cc3ccccc3Cl)C2=O)n1	PostGolgi ctrl 39 (no result: tolC growth inh, Her2 expr inh)
CCOC(=O)Cc1csc(NC(=S)NC(=O)c2ccc(F)cc2)n1	PostGolgi ctrl 41 (no result: tolC growth inh, Her2 expr inh)
COc1cccc(/C=N/NC(=O)c2cc(-c3cccn3C)n[nH]2)c1	none (no result: tolC growth inh, Her2 expr inh)
COCCCn1c2nc3ccccc3nc2c2c(=O)n(-c3ccccc3OC)cnc21	PostGolgi yeast 34
CCC(=O)OC1CC(C)N(C(=O)c2ccccc2)c2ccc(C)cc21 (configuration not stated)	none (no result: tolC growth inh, Her2 expr inh)
COc1ccc(C(=O)COC(=O)CN2CC(=O)Oc3ccccc32)cc1Br	none
Cc1ccc2cccc(S(=O)(=O)N3CCN(c4cccc(Cl)c4)CC3)c2n1	PostGolgi ctrl 57
COCCNC(=O)c1ccc2c(c1)nc(C)n2-c1cc(OC)c(OC)c(OC)c1	none
Oc1c(CN2CCCCC2)cc(COCc2ccccc2)c2cccnc12	tolC growth inh 100
CCOC(=O)c1c(-c2ccc(C)c(C)c2)csc1NC(=O)C1CC=CCC1C(=O)O (configuration not stated)	PostGolgi ctrl 33 (no result: tolC growth inh, Her2 expr inh)
O=C(CN1CCCN(Cc2ccc(F)cc2Cl)C1=O)NC1CCCCCC1	none (no result: tolC growth inh, Her2 expr inh)
CC(=O)c1ccc(C(C)(C)c2ccc(C(C)=O)s2)s1	none
COc1cccc(OCCCCN2CC(C)OC(C)C2)c1 (configuration not stated)	PostGolgi ctrl 43.2, PostGolgi yeast 85.8 (no result: tolC growth inh, Her2 expr inh)
COc1ccccc1-c1cc(C(F)(F)F)nc(S(=O)(=O)CCCC(=O)NC(C)C)n1	PostGolgi ctrl 43, Her2 expr inh -13
CC(C)(C)C1CCC2(CC1)C(C#N)=C(SCC(=O)Nc1ccccc1)NC(=O)C2C#N (configuration not stated)	none
O=C1C2C3C=CC(C3)C2C(=O)N1CNc1ccccc1 (configuration not stated)	none (no result: tolC growth inh, Her2 expr inh)
COc1cc(NS(=O)(=O)c2ccc(NC(=O)COc3ccccc3Cl)cc2)nc(OC)n1	tolC growth inh 71
O=C(Nc1nccs1)c1cc2c(s1)CCCCC2	none (no result: tolC growth inh, Her2 expr inh)
CCC(CO)n1cnnc1-c1ccncc1 (configuration not stated)	none
O=C(CN1CCN(Cc2ccc(F)cc2Cl)C1=O)NCCc1ccc(Cl)cc1	PostGolgi ctrl 36.6 (no result: tolC growth inh, Her2 expr inh)
N#Cc1c(N)nc(SCC(=O)NC2CCCCC2)c(C#N)c1-c1ccc(Cl)cc1	none
COCCOc1ccc(C(F)(F)F)cc1NC(=O)COC(=O)c1c(C)noc1C	none
Cc1nn(Cc2ccc(C(=O)Nc3ccccc3C(F)(F)F)o2)c(C)c1Br	PostGolgi ctrl 34.4 (no result: tolC growth inh, Her2 expr inh)
Cc1onc(-c2c(F)cccc2Cl)c1C(=O)Nc1cccc2nsnc12	PostGolgi ctrl 42.0
CC(=O)c1cccc(NC(=O)c2cc3nc(C)cc(C)n3n2)c1	none (no result: Her2 expr inh)
Cc1ccc2nc(NC(=O)CN(C)S(=O)(=O)c3ccc(Br)s3)sc2c1	PostGolgi ctrl 35, tolC growth inh 81
COc1cccc(N2CCN(c3ncnc4c3[nH]c3ccc(F)cc34)CC2C)c1 (configuration not stated)	PostGolgi ctrl 96.1, Her2 expr inh -25.7, PostGolgi yeast 66.0
O=C(C1CCCO1)N1CCN(c2c3c(nc4cc(-c5ccc(F)cc5)nn24)CCC3)CC1 (configuration not stated)	none
COc1cccc(C(=O)Oc2cc(-c3ccccc3)no2)c1	none (no result: tolC growth inh, Her2 expr inh)
Cc1n[nH]c(C)c1S(=O)(=O)N1CCCC(C(=O)N2CCN(c3ccc(Cl)cc3)CC2)C1 (configuration not stated)	PostGolgi ctrl 44
CC1CC(C)CN(S(=O)(=O)c2ccc(NC(=O)C3COc4ccccc4O3)cc2)C1 (configuration not stated)	PostGolgi ctrl 38
O=C(CSC(=S)N1CCOCC1)Nc1nc(-c2ccccc2)c(-c2ccccc2)o1	PostGolgi ctrl 35 (no result: tolC growth inh, Her2 expr inh)
CCCNC(=O)CC1Sc2ccccc2NC1=O (configuration not stated)	PostGolgi ctrl 39
CC1S/C(=C(\C#N)C(N)=O)N(c2ccc(F)cc2)C1=O (configuration not stated)	none
CCCN(CCC)c1nc2ccccc2n2c(C)nnc12	PostGolgi ctrl 45
O=C(c1ccc2c(c1)OCCO2)C1CCN(S(=O)(=O)c2ccc(F)cc2)CC1	none
COc1ccccc1NC(=S)N(CCc1nc2cc(C)c(C)cc2[nH]1)Cc1cccnc1	none (no result: tolC growth inh, Her2 expr inh)
CCOC(=O)C1CCN(Cc2cn[nH]c2-c2ccccc2)CC1	none
O=C(NCc1ccc2c(c1)OCO2)c1ccc(C2SCC(=O)N2Cc2ccco2)cc1 (configuration not stated)	none
CC(Sc1ccsc1[N+](=O)[O-])C(=O)NCCc1ccc(Cl)cc1 (configuration not stated)	PostGolgi ctrl 34.2, PostGolgi yeast 70.2 (no result: tolC growth inh, Her2 expr inh)
CCCCNC(=O)CSc1nc2ccccc2c(=O)n1C1CCCC1	none
CCCn1c(N)c(C(=O)CSc2nc(C)cs2)c(=O)n(C)c1=O	PostGolgi yeast 35.4 (no result: tolC growth inh, Her2 expr inh)
CC1=CCC(C(=O)N/N=C/c2cccs2)C(c2ccc(F)cc2)C1 (configuration not stated)	PostGolgi ctrl 45 (no result: tolC growth inh, Her2 expr inh)
O=C(Nc1sc2c(c1C(=O)O)CCC2)c1ccco1	none (no result: tolC growth inh, Her2 expr inh)
CCn1cc(C(=O)NCC2CCCO2)c(=O)c2cc(F)c(N3CCN(C)CC3)cc21 (configuration not stated)	none
Cc1cc(C(C)(C)C)oc1C(=O)N(CC(=O)NC1CCCC1)Cc1ccccc1	PostGolgi ctrl 53, PostGolgi yeast 32 (no result: tolC growth inh, Her2 expr inh)
CCCCC(CC)C(=O)Nc1ccccc1C(=O)NC(C)C (configuration not stated)	PostGolgi ctrl 37
COc1ccc2[nH]cc(C3N4CC5(C)CN3CC(C)(C4)C5=O)c2c1 (configuration not stated)	none
CC1CC(=O)C2=C(C1)Nc1ncnn1C2c1ccccc1 (configuration not stated)	PostGolgi ctrl 48
O=C(NCC(=O)N1CCC(N2CCCCC2)CC1)C1CCCCC1	PostGolgi ctrl 30.1
O=C1N[C@@H](Cc2cnc[nH]2)C(=O)N2CCC[C@@H]12	none (no result: PostGolgi ctrl, E coli WT exp, PostGolgi yeast)
CCOC(=O)CSc1nnc(-c2ccc(NS(=O)(=O)c3ccc(C)cc3)cc2)o1	Her2 expr inh -1.4
O=C(Cc1ccc(Cl)cc1)Nc1ccc(N2CCN(C(=O)c3ccco3)CC2)c(Cl)c1	PostGolgi ctrl 60
COc1cccc(OCCCCN2CCCCC2)c1	none
O=C(CN1CCN(c2ccccn2)CC1)N1c2ccccc2CCc2ccccc21	none
O=C(Nc1ccc(Cl)c(Cl)c1)OCc1cccnc1	tolC growth inh 92
COc1ccc(OCc2ccc(C(=O)NN)cc2)cc1	none (no result: tolC growth inh, Her2 expr inh)
